# Results from different studies.
# Protocols differ between the studies behind these lines.
# Target: Acetylcholinesterase (ACHE, Homo sapiens, UniProt P22303)
# Mode: inhibitor
SMILES,test,IC50 [µM]
COc1ccc(/C=N/n2c(-c3cc([N+](=O)[O-])c[nH]3)n[nH]c2=S)cc1,"enzyme activity, Ellman",25.1
C#CCN(C)CCCOc1cccc(CN(C)c2c3c(nc4ccccc24)CCCC3)c1,"enzyme activity, Ellman",2.82
O=[N+]([O-])c1c[nH]c(-c2n[nH]c(=S)n2/N=C/c2ccc(Cl)c([N+](=O)[O-])c2)c1,"enzyme activity, Ellman",13.2
C#CCN(C)CCCCCCOCc1ccc(CN(C)c2c3c(nc4ccc(C)cc24)CCCC3)cc1,"enzyme activity, Ellman",45.8
COc1ccc(S(=O)(=O)Oc2ccc(C=NNC(=O)c3ccc(F)cc3)cc2OC)cc1,"enzyme activity, Ellman",0.0614
O=[N+]([O-])c1c[nH]c(-c2n[nH]c(=S)n2/N=C/c2cc(Cl)cc(Cl)c2)c1,"enzyme activity, Ellman",13.6
Cn1cc(-c2cc(C(=O)NN=Cc3ccccc3)no2)c2ccccc21,enzyme activity,> 100
COc1ccc(S(=O)(=O)Oc2ccc(C=NNC(=O)c3ccc(F)cc3)cc2)cc1,"enzyme activity, Ellman",0.0121
O=C(NCCN1CCCCC1)c1cccc([N+](=O)[O-])c1,"enzyme activity, Ellman",2
O=[N+]([O-])c1c[nH]c(-c2n[nH]c(=S)n2/N=C/c2cc(O)cc(F)c2)c1,"enzyme activity, Ellman",8.8
CNC(=O)c1ccc(-c2cnn3ccc(C(=O)N(C)c4ccc(Cl)c(C(=O)O)c4)cc23)cc1,cell-free assay,> 30
O=[N+]([O-])c1c[nH]c(-c2n[nH]c(=S)n2/N=C/c2ccc(F)c(O)c2)c1,"enzyme activity, Ellman",9.2
C#CCN(C)CCCCOCc1ccc(CN(C)c2c3c(nc4ccc(C)cc24)CCCC3)cc1,"enzyme activity, Ellman",16.2
CSc1ccc(C=NNC(=O)c2cc(-c3cn(C)c4ccccc34)on2)cc1,enzyme activity,> 100
COc1ccc(C(=O)NCCN2CCCCC2)cc1,"enzyme activity, Ellman",5.6
Cn1cc(-c2cc(C(=O)NN=Cc3ccccc3Cl)no2)c2ccccc21,enzyme activity,> 100
O=[N+]([O-])c1c[nH]c(-c2n[nH]c(=S)n2/N=C/c2ccc(Br)c(Br)c2)c1,"enzyme activity, Ellman",27.1
O=C(NCCN1CCCCC1)c1ccccc1F,"enzyme activity, Ellman",0.013
C#CCN(C)CCCCCOCc1ccc(CN(C)c2c3c(nc4ccccc24)CCCC3)cc1,"enzyme activity, Ellman",4.84
COc1ccc(OC)c(C=NNC(=O)c2cc(-c3cn(C)c4ccccc34)on2)c1,enzyme activity,> 100
O=C(NCCN1CCCCC1)c1cccc(F)c1,"enzyme activity, Ellman",1.6
